Measured values published in ChEMBL document CHEMBL1136360, “2,5-disubstituted 3,4-dihydro-2H-benzo[b][1,4]thiazepines as potent and selective V2 arginine vasopressin receptor antagonists” (Bioorg Med Chem Lett, 2003).

What was measured:
[1] = biological target: T1, Vasopressin V2 receptor (Homo sapiens, UniProt P30518); test: Ability to displace [3H]arginine vasopressin in cloned human V2 receptor
How it was run: (§1)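 Radioligand displacement of 3H-arginine vasopressin from cloned human V1a or V2 receptors. Single-concentration lines are read as percent inhibition at […].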

[2] = biological target: T2, Vasopressin V1a receptor (Homo sapiens, UniProt P37288); test: Ability to displace [3H]arginine vasopressin in cloned human V1a receptor; how it was run: as §1
[3] = system: Rattus norvegicus; test: Effect on urine volume at a dose of 30 mg/kg in hydrated 10 male rats was determined; format: functional
How it was run: (§2)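 Conscious, hydrated male Sprague–Dawley rats dosed orally with test compound in 0.5% hydroxypropyl-methylcellulose vehicle, or with vehicle alone (3–100 mg/kg). Urine collected over 4 h. Urine volume (mL) and osmolality (mOsmol/Kg) reported as mean with error, about 10 animals per group. Significance judged at p<0.05 versus vehicle.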

[4] = system: Rattus norvegicus; test: Effect on urine volume at a dose of 3 mg/kg in hydrated 10 male rats was determined; format: functional; how it was run: as §2
[5] = system: Rattus norvegicus; test: Effect on urine osmolality at a dose of 10 mg/kg in hydrated 10 male rats was determined; format: functional; how it was run: as §2
[6] = system: Rattus norvegicus; test: Effect on urine volume at a dose of 100 mg/kg in hydrated 10 male rats was determined
[7] = system: Rattus norvegicus; test: Effect on urine osmolality at a dose of 3 mg/kg in hydrated 10 male rats was determined; format: functional; how it was run: as §2
[8] = system: Rattus norvegicus; test: Effect on urine osmolality at a dose of 30 mg/kg in hydrated 10 male rats was determined; format: functional; how it was run: as §2
[9] = biological target: T2, Vasopressin V1a receptor; test: Inhibition of vasopressin induced calcium […] in human V1a receptor expressing cells; format: functional
How it was run: (§3)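 Functional antagonism in cells expressing the human receptor. For V2, inhibition of vasopressin-induced cAMP accumulation. For V1a, inhibition of vasopressin-induced calcium mobilization.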

[10] = system: Rattus norvegicus; test: Effect on urine volume at a dose of 10 mg/kg in hydrated 10 male rats was determined; format: functional; how it was run: as §2
[11] = system: Rattus norvegicus; test: Effect on urine osmolality at a dose of 100 mg/kg in hydrated 10 male rats was determined; format: functional; how it was run: as §2
[12] = biological target: T1, Vasopressin V2 receptor; test: Inhibition of vasopressin induced cAMP accumulation in human V2 receptor expressing cells; format: functional; how it was run: as §3

T2 sequence (P37288 whole entry): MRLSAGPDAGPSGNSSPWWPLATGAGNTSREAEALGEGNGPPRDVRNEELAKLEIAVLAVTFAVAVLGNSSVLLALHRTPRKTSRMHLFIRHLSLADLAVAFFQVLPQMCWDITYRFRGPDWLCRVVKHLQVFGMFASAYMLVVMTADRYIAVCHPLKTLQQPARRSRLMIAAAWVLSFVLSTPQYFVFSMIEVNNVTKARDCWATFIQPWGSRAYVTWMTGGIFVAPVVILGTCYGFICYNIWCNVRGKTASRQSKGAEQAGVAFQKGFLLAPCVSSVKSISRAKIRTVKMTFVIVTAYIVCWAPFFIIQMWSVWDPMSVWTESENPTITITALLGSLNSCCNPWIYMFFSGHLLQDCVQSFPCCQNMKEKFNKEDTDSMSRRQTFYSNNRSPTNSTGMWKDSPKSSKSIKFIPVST
T1 sequence (P30518 whole entry): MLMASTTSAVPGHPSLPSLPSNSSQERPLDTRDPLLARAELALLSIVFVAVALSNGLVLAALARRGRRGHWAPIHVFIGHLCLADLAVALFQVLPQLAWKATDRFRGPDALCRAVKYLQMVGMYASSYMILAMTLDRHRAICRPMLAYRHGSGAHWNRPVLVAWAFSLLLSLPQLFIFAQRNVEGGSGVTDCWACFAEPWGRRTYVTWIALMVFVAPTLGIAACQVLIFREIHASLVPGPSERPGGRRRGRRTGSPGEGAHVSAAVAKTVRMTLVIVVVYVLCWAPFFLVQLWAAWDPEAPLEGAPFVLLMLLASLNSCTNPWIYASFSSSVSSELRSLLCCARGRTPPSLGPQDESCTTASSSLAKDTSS

SMILES | IC50 [1] [nM] | IC50 [2] [nM] | IC50 [9] [nM] | IC50 [12] [nM] | also measured
O=C(Nc1ccc(C(=O)N2CCC(CC(F)F)Sc3ccccc32)cc1)c1ccccc1-c1ccccc1 (centres undefined) | 100 | 160 |  |  | 
O=C(O)C[C@@H]1CCN(C(=O)c2ccc(NC(=O)c3ccccc3-c3ccccc3)cc2)c2ccccc2S1 | 8 | 1140 | 1760 | 30 | Urine volume [3]: 15.7 mL; Urine volume [4]: 2.2 mL; Urine osmolality [5]: 299 mOsmol kg-1; Urine volume [6]: 13.8 mL; Urine osmolality [7]: 529 mOsmol kg-1; Urine osmolality [8]: 161 mOsmol kg-1; Urine volume [10]: 7.3 mL; Urine osmolality [11]: 177 mOsmol kg-1
O=C(Nc1ccc(C(=O)N2CCC(CCS(=O)(=O)O)Sc3ccccc32)cc1)c1ccccc1-c1ccccc1 (centres undefined) |  | 1150 |  |  | 
O=C(O)C[C@H]1CCN(C(=O)c2ccc(NC(=O)c3ccccc3-c3ccccc3)cc2)c2ccccc2S1 | 7 | 440 | 2130 | 36 | 
O=C(O)CC[C@H]1CCN(C(=O)c2ccc(NC(=O)c3ccccc3-c3ccccc3)cc2)c2ccccc2S1 | 15 | 140 | 2010 | 30 | 
O=C(O)CC1CCN(C(=O)c2ccc(NC(=O)c3ccccc3-c3ccccc3)cc2)c2ccccc2S1 (centres undefined) | 7 | 729 | 740 | 40 | 
O=C(Nc1ccc(C(=O)N2CCC(CCF)Sc3ccccc32)cc1)c1ccccc1-c1ccccc1 (centres undefined) | 85 | 180 |  |  | 
CN(C)CC1CCN(C(=O)c2ccc(NC(=O)c3ccccc3-c3ccccc3)cc2)c2ccccc2S1 (centres undefined) | 430 | 1200 |  |  | 
O=C(O)CC[C@@H]1CCN(C(=O)c2ccc(NC(=O)c3ccccc3-c3ccccc3)cc2)c2ccccc2S1 | 16 | 314 | 4630 | 40 | 
O=C(Nc1ccc(C(=O)N2CCC(CCO)Sc3ccccc32)cc1)c1ccccc1-c1ccccc1 (centres undefined) | 8 | 97 | 150 | 100 | 
